# NPY2 pot ag – potentiates or activates human NPY-Y2 receptor. cells expressing NPY-Y2, potentiator/agonist read-out. activation, % at 3.6 µM. 220,000 tested, 0.45% active; in the data active = activation above about 27%;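 also: cells stimulated with NPY near EC25 plus isoproterenol at EC100; 0% = vehicle plus submaximal agonist and 100% = vehicle plus saturating agonist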
# EP2 modulator – EP2 receptor (human) modulation; EP2-expressing cells, cAMP HTRF FRET, PGE2 co-stimulation; induction, % at 25 µM; AID 940; 260,000 tested, 0.83% active;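 active = compounds whose cAMP rise, as percent of the full-agonist control response, exceeds 60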;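 also: rat C6 glioma line stably carrying human EP2 under a CMV promoter; the protocol text gives 20 µM as final concentration; 100% = response of wells given 1 µM PGE2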
# NPY-Y1 PAM-ag – potentiators or agonists of human neuropeptide Y receptor Y1; NPY-Y1 expressing cells, potentiator/agonist activation; P25929; activation, % at 3.6 µM; 220,000 tested, 0.37% active; in the data active = activation above about 33%, passing the limit was not always enough;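 also: cells stimulated with NPY at EC10 then isoproterenol at EC100; 0% = low agonist plus stimulus and 100% = saturating agonist plus stimulus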
# Target sequence (P25929 whole entry, looked up): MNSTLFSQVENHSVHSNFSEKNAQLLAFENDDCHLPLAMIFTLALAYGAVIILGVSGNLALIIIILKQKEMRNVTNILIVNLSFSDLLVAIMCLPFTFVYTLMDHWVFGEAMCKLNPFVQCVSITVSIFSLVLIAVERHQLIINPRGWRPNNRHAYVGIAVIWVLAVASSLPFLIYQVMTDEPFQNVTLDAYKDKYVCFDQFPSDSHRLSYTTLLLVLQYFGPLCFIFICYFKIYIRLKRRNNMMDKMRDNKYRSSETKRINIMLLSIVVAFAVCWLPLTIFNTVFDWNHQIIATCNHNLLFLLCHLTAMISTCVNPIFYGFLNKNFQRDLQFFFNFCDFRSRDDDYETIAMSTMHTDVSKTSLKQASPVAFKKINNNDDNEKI
# NPY-Y2 antag – blocks the human neuropeptide Y Y2 receptor | P49146 | NPY-Y2 expressing cells, antagonist mode | inhibition, % at 2.7 µM | 140,000 tested, 0.99% active; in the data active = inhibition above about 17%;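 also: 0% = vehicle with agonist challenge and 100% = reference antagonist with challenge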
# NPY Y1 blocker – antagonists of human neuropeptide Y receptor Y1; AID 1040; 200,000 tested, 1% active; inhibition, % at 3.6 µM; HEK293-CNG Y1 cells, membrane potential fluorescence; NPY at EC95, then isoproterenol;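 active = inhibition above the campaign mean inhibition of all tested compounds plus 3 SD, cut at about 20% in these data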;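 also: 0% = DMSO wells given NPY plus isoproterenol and 100% = isoproterenol alone without NPY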
#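 Test system – HEK293 Y1/CNG channel cell line · Also added – NPY agonist 25 nM, then isoproterenol 1 µM plus Ro 20-1724 25 µM · Compound dosing – one concentration, 3.6 µM, in 0.4% DMSO · Schedule – compound incubation 1 h at room temperature, readout 45 min post-stimulation · Technique – fluorescence, membrane potential probe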
# EP2 antag – blocks the human prostaglandin E2 receptor EP2. C6 glioma cells expressing human EP2, cAMP TR-FRET; cells stimulated with saturating PGE2. inhibition, % at 25 µM. 260,000 tested, 0.52% active;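 active = percent inhibition above 40 after rounding to a whole number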;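 also: rat C6 glioma host cells with rolipram phosphodiesterase inhibitor present; the protocol text gives 20 µM as final concentration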
# * marks the source's active call; other numbers are inactive results; . = no result shown. Hits are enriched below; roughly 2.8% of the tested compounds scored in any of these assays.
SMILES,NPY2 pot ag,EP2 modulator,NPY-Y1 PAM-ag,NPY-Y2 antag,NPY Y1 blocker,EP2 antag
C[C@H](CCC(=O)O)[C@H]1CC[C@@]2(C)[C@@H]3C(=O)C[C@H]4C(C)(C)[C@@H](O)CC[C@]4(C)[C@H]3C(=O)C[C@]12C,.,31.5,.,.,.,46.3*
Fc1cccc(Cc2noc(CN3CCCN(C4Cc5ccccc5C4)CC3)n2)c1,-7.1,-39.9,-0.9,.,21.5*,10.4
CC1=CC(C)(C)n2c(O)c(N=N)c3c(C)c(C)cc1c32,-60.5,75.8*,-56.8,.,.,5.4
CCc1cccc2c(=O)c(C(=O)N(CC)CC)c[nH]c12,.,-15.2,.,.,.,11.2
CCc1cccc(C)c1NC(=O)CN(C)Cc1ccc(Br)cc1,-1.8,-11.5,-4.8,.,6.7,6.5
O=C(Cc1cc(=O)oc2cc(O)ccc12)NCC1CCC(C(=O)O)CC1 (centres undefined),4.5,64.1*,-9.0,1.5,4.0,11.5
COc1ccc(CCNC(=O)C2CCN(Cc3nc(-c4ccccc4F)oc3C)CC2)cc1OC,-12.6,-6.1,-10.3,4.2,-1.1,6.1
CC(C)N1CCN(c2ccncc2S(=O)(=O)N2CCCCC2)CC1,.,1.3,.,.,.,41.4*
CC(C)(C)C1CCC(=NNc2nc3ccccc3[nH]2)CC1 (centres undefined),-10.1,-50.4,-13.8,.,2.4,10.1
CC1=[N+](C)c2ccc3ccccc3c2C1(C)C,-32.0,-1.7,-71.0,21.8*,27.0*,11.1
O=c1[nH]c2cc3c(cc2cc1CN(Cc1cccnc1)Cc1nnnn1C1CCCCC1)OCCO3,.,-9.7,.,.,.,24.6
CCOC(=O)C(=O)Nc1nc2ccc(OCC)cc2s1,.,57.5,.,.,.,10.4
COc1ccc(N2CCN(C(=O)CN(c3cc(C)cc(C)c3)S(C)(=O)=O)CC2)cc1,.,-4.0,.,.,.,11.2
CCOc1ccc(Nc2nc(NCC3CCCO3)c3ccccc3n2)cc1 (centres undefined),13.7,-71.6,-9.6,.,16.3,52.1*
COc1cccc(CNc2cc(CSc3ccc(Cl)cc3)nc(C)n2)c1,-11.6,-46.0,-57.9,21.3*,20.6*,9.7
COCCNC(=O)c1cn(C[C@H]2CCCN(C(=O)c3cnc(C)cn3)C2)nn1,.,-28.2,.,.,.,5.7
CCCc1cc(=O)[nH]c(SCCOc2ccc(Cl)cc2)n1,-23.4,63.7*,-2.7,1.1,2.1,7.2
COC(=O)CN1C(=S)N(Cc2ccccc2)C(=O)C1CC(=O)Nc1ccc(Br)cc1 (centres undefined),34.6*,16.4,44.2*,-7.3,-11.9,10.5
COc1c(Cl)cc(Cl)cc1C1C(C#N)=C(N)Oc2n[nH]c(C(C)(C)C)c21 (centres undefined),.,45.6,.,.,.,12.7
Cc1sc(NC(=O)c2ccc(F)cc2)c(CN2CCCCCC2)c1C,2.2,59.2,-16.7,0.0,-2.3,8.9
O=C(CN(c1ccc(Br)cc1)S(=O)(=O)c1ccc(Cl)c([N+](=O)[O-])c1)NCCc1ccccc1,0.6,26.4,7.4,.,-5.2,5.3
Cc1cc(NC(=O)c2ccc(Cl)cc2)c(C)cc1O,-1.6,-19.4,-19.4,.,-0.7,3.6
CCOC(=O)C1(Cc2cccc(OC)c2)CCN(Cc2cccc3c2OCO3)CC1,-32.1,25.9,-8.7,.,21.4*,7.4
O=c1[nH]c(Cc2ccccn2)nc2scc(-c3ccc(Cl)cc3)c12,11.4,27.4,25.0,.,-8.1,9.6
COc1cc(NS(=O)(=O)c2ccc(NC(C)=O)cc2)nc(OC)n1,-8.2,34.6,-22.2,0.7,2.3,8.2
SMILES,NPY2 pot ag,EP2 modulator,NPY-Y1 PAM-ag,NPY-Y2 antag,NPY Y1 blocker,EP2 antag
Nc1nc(Cl)nc2c1ncn2[C@@H]1O[C@H](CO)[C@@H](O)[C@H]1O,-21.5,13.0,-77.6,101.8*,85.1*,14.7
O=C(O)c1cccc(Cn2c(Cl)c(/C=N/NC(=O)c3ccc(O)cc3)sc2=O)c1,-18.5,61.4*,-4.2,.,.,3.3
CCN1CCN(c2ccc(NC(=O)c3ccc([N+](=O)[O-])o3)cc2)CC1,.,-137.5,.,.,.,95.1*
Cc1cccc(OCc2nc(C#N)c(N3CCCC3)o2)c1,-21.8,1.3,-9.0,.,.,17.6
C[N+](C)(C)[C@@H](C1=CCCC1=O)c1ccccc1,.,17.8,.,.,.,52.2*
CCC(=O)Nc1ccc(NC(=O)CSc2nc(CC)nc3sc(C)c(C)c23)cc1,.,-21.6,.,.,.,13.4
CC(C)NC(=O)Cn1c2ccccc2n2c(SCC(=O)Nc3ccc(N4CCCC4)cc3)nnc12,.,-0.8,.,.,.,5.8
COc1ccc(OC)c(Nc2nc(NCCC(C)C)nc(N)c2[N+](=O)[O-])c1,0.9,63.0*,2.0,.,.,7.5
CC(=O)Nc1ccc(NC(=O)Nc2ccc3c(c2)N(C)C(=O)CS3)cc1,10.6,-47.9,3.7,.,-6.1,5.8
Cc1cccc(C)c1Nc1c(-c2ccsc2)nc2ncccn12,58.9*,-28.7,45.9*,-2.5,-7.4,4.2
COc1ccc2cc(CN(Cc3ccccc3)Cc3nnnn3C3CCCCC3)c(=O)[nH]c2c1,.,75.3*,.,.,.,5.8
O=C1c2ccccc2C(=O)N1CCCCN(C(=O)c1cc([N+](=O)[O-])cc([N+](=O)[O-])c1)c1ccc(Cl)cc1,-10.8,17.7,-4.2,0.4,3.6,5.3
CCOC(=O)c1cnc2ccc(OCC)cc2c1NCc1ccccc1,-66.6,53.4,-198.9,65.7*,69.7*,12.7
Clc1ccc2c(N3CCC(CCC4CCN(c5ncnc6cc(Cl)ccc56)CC4)CC3)ncnc2c1,.,15.4,.,.,.,52.1*
CCOC(=O)CN1C(=O)N[C@@H](c2ccc(Br)cc2)C(C(=O)OC)=C1C,.,-0.4,.,.,.,10.0
c1csc(COc2ccccc2CNC2CCCCC2)c1,14.0,5.2,9.3,31.4*,23.5*,6.1
Cc1ccc(CSc2nc3sc4c(c3c(=O)n2C)CCCC4)cc1,.,3.2,.,.,.,8.4
Clc1ccc(-c2nc3ccccn3c2CN2CCOCC2)cc1,-1.9,22.4,-40.5,7.2,7.0,3.9
CCOCCCNC(=S)N(Cc1cc2c(C)ccc(C)c2[nH]c1=O)C1CCCCC1,.,-9.7,.,.,.,2.6
C[N+]1(Cc2cc3ccccc3o2)CCCCC1,.,0.2,.,.,.,14.6
CC(=O)Nc1nnc(SCC(=O)c2ccc3c(c2)Cc2ccccc2-3)s1,-4.7,60.8*,9.1,2.8,4.3,12.7
CCOC(=O)c1ccc(NC(=O)CSc2nc3c(C)c(C)ccc3cc2C#N)cc1,.,41.3,.,.,.,17.9
CCCC(c1nnnn1Cc1ccccc1)N(Cc1cc2cccc(C)c2[nH]c1=O)C1CCCCC1 (centres undefined),.,69.5*,.,.,.,8.1
COc1ccc(NCc2cc3c(C)nn(-c4ccccc4)c3[nH]c2=O)c(OC)c1,.,-32.0,.,.,.,19.0

# High-throughput results from PubChem.
